Laboratory results reported in ChEMBL document CHEMBL1123502, “Synthesis of [[(naphthalenylmethoxy)- and [[(quinolinylmethoxy)phenyl]amino]oxoalkanoic acid esters. A novel series of leukotriene D4 antagonists and 5-lipoxygenase inhibitors” (J Med Chem, 1986).

What was measured:
[1] = In vivo inhibition of LTD4-induced bronchospasm in guinea pig at dose of 50 mg/kg; settings: Cavia porcellus
[2] = biological target: Cyclooxygenase (Rattus norvegicus) (UniProt P35355+Q63921); experiment: In vitro inhibition of rat polymorphonuclear leukocyte (PMN) Prostaglandin G/H synthase at 100 uM
[3] = biological target: T1, Polyunsaturated fatty acid 5-lipoxygenase (Rattus norvegicus, UniProt P12527); experiment: Inhibition of rat polymorphonuclear leukocyte (PMN) 5-Lipoxygenase in vitro
T1 sequence (P12527 whole entry): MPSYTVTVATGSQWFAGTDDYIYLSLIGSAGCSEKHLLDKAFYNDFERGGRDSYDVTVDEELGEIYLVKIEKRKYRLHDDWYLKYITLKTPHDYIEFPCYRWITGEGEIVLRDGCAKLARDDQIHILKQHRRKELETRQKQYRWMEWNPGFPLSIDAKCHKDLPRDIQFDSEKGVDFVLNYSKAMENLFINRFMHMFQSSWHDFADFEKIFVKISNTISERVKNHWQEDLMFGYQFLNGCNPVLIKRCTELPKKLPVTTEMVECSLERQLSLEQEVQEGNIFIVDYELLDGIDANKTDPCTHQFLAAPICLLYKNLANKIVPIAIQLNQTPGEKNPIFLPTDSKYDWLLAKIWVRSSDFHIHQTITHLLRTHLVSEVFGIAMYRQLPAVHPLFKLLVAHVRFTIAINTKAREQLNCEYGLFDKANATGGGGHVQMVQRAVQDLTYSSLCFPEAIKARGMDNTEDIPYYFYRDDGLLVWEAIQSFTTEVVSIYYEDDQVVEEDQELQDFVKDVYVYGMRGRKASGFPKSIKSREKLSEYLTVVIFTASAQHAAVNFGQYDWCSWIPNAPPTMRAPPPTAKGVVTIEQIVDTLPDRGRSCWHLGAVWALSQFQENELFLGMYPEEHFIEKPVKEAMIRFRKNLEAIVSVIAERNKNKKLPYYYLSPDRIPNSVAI
Outline: (§1)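 Peritoneal PMNs came from female Wistar rats 24 h after ip 6% glycogen. Cells at 2×10^7/mL in HBSS with Ca2+/Mg2+ and 10 mM L-cysteine were preincubated with drug or vehicle for 10 min at 37 °C. The reaction was stopped with ice-cold water and acidified to pH 3.5, and LO and CO products were ether-extracted. IC50 per metabolite came from nonlinear regression.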

Cavia porcellus [4] = experiment: Compound was evaluated in vivo for the percent inhibition of Ovalbumin-induced (OA) bronchospasm in guinea pig at dose of 50 mg/kg id; assay type: functional; settings: route intraduodenal
Outline: (§2)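 Male Hartley guinea pigs (350-600 g) were sensitized with ovalbumin (5 mg ip plus 5 mg sc) and used 3-5 weeks later. They were anesthetized with pentobarbital, ventilated, and given indomethacin (10 mg/kg iv, 9 min before challenge) and chlorpheniramine (1.0 mg/kg iv, 1 min later). Drug was given id (or as noted) 10 min before 1% aerosolized ovalbumin; controls received saline. Overflow volume at 1, 3 and 5 min was taken as % of maximal bronchoconstriction and converted to % inhibition.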

Cavia porcellus [5] = experiment: Compound was evaluated in vivo for the percent inhibition of LTD4-induced bronchospasm in guinea pig at dose of 50 mg/kg id; assay type: functional; settings: route intraduodenal
Outline: (§3)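 Male guinea pigs (350-600 g) were anesthetized with pentobarbital sodium (50 mg/kg ip), cannulated and artificially ventilated, and spontaneous respiration arrested with pentobarbital (15 mg/kg iv). Indomethacin (10 mg/kg iv) was given 9 min before challenge. Drug was given id (or as noted) 10 min before iv LTD4 (0.3-1 μg/kg); controls received saline. Overflow volume at 1, 3 and 5 min was taken as % of maximal bronchoconstriction and converted to % inhibition versus control.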

[6] = biological target: T2, Polyunsaturated fatty acid 5-lipoxygenase (Rattus norvegicus) (UniProt P12527); experiment: In vitro inhibition of rat polymorphonuclear leukocyte (PMN) 5-Lipoxygenase at 100 uM
T2 sequence (whole entry): T1 sequence (P12527 whole entry)

Cyclooxygenase = biological target: T3, Cyclooxygenase (Rattus norvegicus, UniProt P35355+Q63921); experiment: In vitro inhibition of rat polymorphonuclear leukocyte (PMN) Prostaglandin G/H synthase; assay type: protein assay
T3 sequence (P35355 whole entry): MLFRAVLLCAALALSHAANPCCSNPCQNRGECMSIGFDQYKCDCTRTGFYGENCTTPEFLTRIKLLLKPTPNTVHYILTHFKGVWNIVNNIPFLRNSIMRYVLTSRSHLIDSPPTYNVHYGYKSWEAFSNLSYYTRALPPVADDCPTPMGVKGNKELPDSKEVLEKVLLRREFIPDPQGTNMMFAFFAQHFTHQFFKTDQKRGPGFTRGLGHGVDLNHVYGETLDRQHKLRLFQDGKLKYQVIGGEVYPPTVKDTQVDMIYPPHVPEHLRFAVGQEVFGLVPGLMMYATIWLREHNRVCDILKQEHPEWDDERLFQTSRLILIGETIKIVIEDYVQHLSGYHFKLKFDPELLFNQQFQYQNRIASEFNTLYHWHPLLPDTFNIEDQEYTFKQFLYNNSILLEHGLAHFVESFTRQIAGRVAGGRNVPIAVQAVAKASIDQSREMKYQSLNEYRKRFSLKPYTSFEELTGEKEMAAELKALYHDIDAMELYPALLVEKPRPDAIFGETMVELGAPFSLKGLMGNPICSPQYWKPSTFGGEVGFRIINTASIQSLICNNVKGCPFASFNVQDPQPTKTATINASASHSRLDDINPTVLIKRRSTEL
T3 sequence (Q63921 whole entry): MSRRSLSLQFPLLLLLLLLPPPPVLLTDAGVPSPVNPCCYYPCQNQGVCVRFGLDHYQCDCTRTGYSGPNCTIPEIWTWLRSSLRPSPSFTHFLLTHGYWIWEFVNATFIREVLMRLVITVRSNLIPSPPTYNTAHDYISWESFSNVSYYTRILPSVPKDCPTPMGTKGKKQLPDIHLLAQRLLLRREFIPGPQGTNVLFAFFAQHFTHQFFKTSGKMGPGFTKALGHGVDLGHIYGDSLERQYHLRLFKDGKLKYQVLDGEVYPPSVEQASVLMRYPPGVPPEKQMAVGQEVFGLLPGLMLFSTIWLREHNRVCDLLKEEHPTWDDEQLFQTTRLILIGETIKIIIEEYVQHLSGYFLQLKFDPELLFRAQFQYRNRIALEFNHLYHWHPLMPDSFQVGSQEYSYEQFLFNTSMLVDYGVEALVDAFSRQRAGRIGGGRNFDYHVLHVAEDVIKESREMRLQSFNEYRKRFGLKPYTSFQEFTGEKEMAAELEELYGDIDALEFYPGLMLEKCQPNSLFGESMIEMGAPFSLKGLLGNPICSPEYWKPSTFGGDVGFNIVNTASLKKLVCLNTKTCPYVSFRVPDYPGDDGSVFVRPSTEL
Outline: as §1

Cavia porcellus [7] = organism: Cavia porcellus; experiment: Compound was evaluated for its effect on LTD4-induced contraction of guinea pig trachea; assay type: functional
Outline: (§4)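 Isolated guinea pig tracheal spiral strips were contracted with LTC4 or LTD4, with antagonist at 3×10^-6 M versus untreated control. Responses are expressed as percentage of the tissue's maximal response to carbachol (1 mM). Potency is given as -log of the agonist concentration (M) giving a half-maximal response. pKB = -log([B]/(dose ratio - 1)), where dose ratio = treated ED50 ÷ control ED50. Control vs treated compared by unpaired Student's t test.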

Cavia porcellus [8] = organism: Cavia porcellus; experiment: Compound was evaluated for its effect on LTC4-induced contraction of guinea pig trachea; percentage of maximal response of tissue to carbachol; assay type: functional
Outline: as §4

Cavia porcellus [9] = organism: Cavia porcellus; experiment: Compound was evaluated for its effect on LTC4-induced contraction of guinea pig trachea; assay type: functional
Outline: as §4

Cavia porcellus [10] = organism: Cavia porcellus; experiment: Compound was evaluated for its effect on LTD4-induced contraction of guinea pig trachea; percentage of maximal response of tissue to carbachol; assay type: functional
Outline: as §4

Cavia porcellus [11] = experiment: Compound was evaluated in vivo for the percent inhibition of Ovalbumin-induced (OA) bronchospasm in guinea pig at dose of 100 mg/kg id; assay type: functional; settings: route intraduodenal
Outline: as §2

Cavia porcellus [12] = experiment: Compound was evaluated in vivo for the percent inhibition of LTD4-induced bronchospasm in guinea pig at dose of 10 mg/kg iv; assay type: functional
Outline: as §3

Cavia porcellus [13] = experiment: Compound was evaluated in vivo for the percent inhibition of Ovalbumin-induced (OA) bronchospasm in guinea pig at dose of 10 mg/kg iv; assay type: functional
Outline: as §2

| SMILES | inhibition [1] | inhibition [2] | IC50 [3] | also measured |
| --- | --- | --- | --- | --- |
| COC(=O)C(=O)Nc1cccc(OCc2ccc3ccccc3c2)c1 | -1% | < 50% | 6.9 µM | – |
| COC(=O)CC(=O)Nc1cccc(OCc2ccc3ccccc3n2)c1 | – | < 50% | 24.6 µM | inhibition in vivo at 50 mg/kg (Cavia porcellus [4]): 57% |
| COC(=O)CCC(=O)Nc1ccc(NC(=O)CCC(=O)OC)c(OCc2ccc3ccccc3n2)c1 | – | – | – | inhibition in vivo at 50 mg/kg (Cavia porcellus [5]): 18%; inhibition [6]: < 50% |
| CCOC(=O)CCC(=O)Nc1cccc(OCc2ccc3ccccc3n2)c1 | 95% | < 50% | 12.6 µM | inhibition in vivo at 50 mg/kg (Cavia porcellus [4]): 6% |
| COC(=O)CCC(=O)N(C)c1cccc(OCc2ccc3ccccc3n2)c1 | 48% | < 50% | 14 µM | inhibition in vivo at 50 mg/kg (Cavia porcellus [4]): 2% |
| COC(=O)CCC(=O)Nc1cccc(OCc2cccc3cccnc23)c1 | – | – | – | inhibition [6]: < 50% |
| O=C(O)CCC(=O)N(O)c1cccc(OCc2ccc3ccccc3c2)c1 | – | – | 15.7 µM | inhibition in vivo at 50 mg/kg (Cavia porcellus [4]): -35% |
| COC(=O)CCC(=O)Nc1ccc(OCc2ccc3ccccc3n2)cc1 | -7% | < 50% | 2.6 µM | – |
| COC(=O)CCC(=O)Nc1cccc(COc2ccc3ccccc3c2)c1 | – | < 50% | 1.91 µM | – |
| COC(=O)CCC(=O)Nc1cccc(OCc2ccc3ccccc3n2)c1C | – | < 50% | 15.5 µM | – |
| COC(=O)CC(=O)Nc1cccc(OCc2ccc3ccccc3c2)c1 | – | < 50% | 9.5 µM | – |
| COC(=O)CCNC(=O)c1cccc(COc2ccc3ccccc3c2)c1 | -6% | – | 60.5 µM | – |
| COC(=O)CCC(=O)N(O)c1cccc(COc2ccc3ccccc3c2)c1 | 5% | – | 0.86 µM | IC50 (Cyclooxygenase): 6.1 µM |
| COC(=O)CCC(=O)Nc1ccccc1OCc1ccc2ccccc2c1 | – | < 50% | 86.2 µM | – |
| COC(=O)CCC(=O)Nc1cccc(OCc2ccc3ccccc3n2)c1 | 86% | < 50% | 28 µM | inhibition in vivo at 50 mg/kg (Cavia porcellus [4]): 43% |
| CCOC(=O)CC(=O)Nc1cccc(OCc2ccc3ccccc3n2)c1 | – | < 50% | 19 µM | inhibition in vivo at 50 mg/kg (Cavia porcellus [4]): 67% |
| COC(=O)CCCC(=O)Nc1cccc(OCc2ccc3ccccc3c2)c1 | 5% | – | 12.6 µM | – |
| N#CCCNC(=O)c1cccc(OCc2ccc3ccccc3c2)c1 | – | – | – | inhibition [6]: < 50% |

| SMILES | inhibition [1] | inhibition [2] | IC50 [3] | also measured |
| --- | --- | --- | --- | --- |
| COC(=O)CCC(=O)N(O)c1cccc(OCc2ccc3ccccc3c2)c1 | – | – | 0.6 µM | IC50 (Cyclooxygenase): 7.4 µM; inhibition in vivo at 50 mg/kg (Cavia porcellus [4]): 18% |
| COC(=O)CCC(=O)Nc1cccc(OCc2ccc3ccc(C)cc3n2)c1 | -6.1% | < 50% | – | inhibition [6]: < 50% |
| COC(=O)CCC(=O)Nc1cccc(OCc2ccc3ccccc3n2)c1C#N | -6% | < 50% | – | inhibition [6]: < 50% |
| COC(=O)CCCC(=O)Nc1cccc(OCc2ccc3ccccc3n2)c1 | – | – | 10.4 µM | – |
| O=C(O)CCNC(=O)c1cccc(COc2ccc3ccccc3c2)c1 | 2% | – | – | inhibition [6]: < 50% |
| COC(=O)CCC(=O)N(O)c1cccc(OCc2ccc3ccccc3n2)c1 | 97% | – | 1.4 µM | -Log ED50 (Cavia porcellus [7]): 7.79; pKB (Cavia porcellus [7]): 5.33; Max contractility (Cavia porcellus [8]): 77%; -Log ED50 (Cavia porcellus [9]): 7.5; pKB (Cavia porcellus [9]): 5.35; Max contractility (Cavia porcellus [10]): 63%; IC50 (Cyclooxygenase): 40 µM; inhibition in vivo at 50 mg/kg (Cavia porcellus [4]): 76% |
| COC(=O)CCNC(=O)c1cccc(OCc2ccc3ccccc3c2)c1 | – | < 50% | 29.5 µM | – |
| O=C(O)CCNC(=O)c1cccc(OCc2ccc3ccccc3c2)c1 | 10% | – | – | inhibition [6]: < 50% |
| CCCCCC(O)c1cccc(OCc2ccc3ccccc3n2)c1 (stereo not given) | – | < 50% | – | – |
| COC(=O)CCC(=O)Nc1ccccc1OCc1ccc2ccccc2n1 | -6% | – | – | inhibition [6]: < 50%; inhibition in vivo at 100 mg/kg (Cavia porcellus [11]): 9% |
| COC(=O)CCC(=O)Nc1cccc(Oc2ccc3ccccc3n2)c1 | 29% | – | 26 µM | inhibition in vivo at 50 mg/kg (Cavia porcellus [4]): -55% |
| COC(=O)CCC(=O)Nc1ccc(OCc2ccc3ccccc3c2)cc1 | 12% | – | – | inhibition [6]: < 50% |
| COC(=O)C(=O)Nc1cccc(OCc2ccc3ccccc3n2)c1 | -2% | < 50% | 5.3 µM | – |
| COC(=O)CCC(=O)Nc1cccc(OCc2ccc3ccccc3c2)c1 | – | < 50% | 3.2 µM | inhibition in vivo at 10 mg/kg (Cavia porcellus [12]): 54%; inhibition in vivo at 10 mg/kg (Cavia porcellus [13]): 10% |
| O=C(O)CCC(=O)Nc1cccc(OCc2ccc3ccccc3n2)c1 | 66% | – | – | inhibition [6]: < 50%; inhibition in vivo at 50 mg/kg (Cavia porcellus [4]): -20% |
| COC(=O)CCNC(=O)c1cccc(OCc2ccc3ccccc3n2)c1 | -3% | – | 35.2 µM | – |
| COC(=O)CCC(=O)Nc1cc(OCc2ccc3ccccc3n2)ccc1C | 23% | < 50% | 7.6 µM | – |
